In ChEMBL document CHEMBL1128250, “Structure-activity studies of 2,3,4,4a,5,9b-hexahydroindeno[1,2-c]pyridines as antispermatogenic agents for male contraception” (1995):
“And” between values parts separate entries of the source, which are not always exact repeats. Identical values can stand only once.

Assays:
[1] = system: Mus musculus; experiment: Tested for its effect on testes weight 3 days after single oral dose (90 mg/kg); assay type: functional, Testis
Procedure, shortened: (§1)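 CD-1 outbred Swiss albino male mice, 5 per dose, single gavage on day 0 at 10 mL/kg. Vehicle was 0.15 M acetate buffer pH 5, ethanol/Tween-20/water (3:7:90), or 1% Tween-20 in water. CO2 euthanasia 72 h later. Testes weighed and histologically scored (spermatogenic index 0–6). Values are % reduction versus the assay's vehicle control. Positive control was 30 mg/kg of the parent compound. Significance by Dunnett's one-tailed t-test, p < 0.05.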

[2] = system: Mus musculus; experiment: Tested for its effect on spermatogenic index 3 days after single oral dose (10 mg/kg),; assay type: functional; procedure, shortened: as §1
[3] = system: Mus musculus; experiment: Tested for its effect on spermatogenic index 3 days after single oral dose (30 mg/kg); assay type: functional; procedure, shortened: as §1
[4] = system: Mus musculus; experiment: Tested for its effect on testes weight 3 days after single oral dose (10 mg/kg); assay type: functional, Testis; procedure, shortened: as §1
[5] = system: Mus musculus; experiment: Tested for its effect on spermatogenic index 3 days after single oral dose (90 mg/kg); assay type: functional; procedure, shortened: as §1
[6] = system: Mus musculus; experiment: Tested for its effect on testes weight 3 days after single oral dose (30 mg/kg); assay type: functional, Testis; procedure, shortened: as §1
[7] = system: Mus musculus; experiment: Tested for its effect on spermatogenic index 3 days after single oral dose (90 mg/kg),; assay type: functional; procedure, shortened: as §1
[8] = system: Mus musculus; experiment: tested for its effect on testes weight 3 days after single oral dose (90 mg/kg); assay type: functional, Testis
Procedure, shortened: (§2)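 Male CD-1 (ICR)BR outbred Swiss albino mice, 5/dose, given one oral gavage dose (10 mL/kg) on day 0 in 0.15 M acetate buffer pH 5, ethanol/Tween-20/water (3:7:90), or 1% Tween-20 in water; vehicle and positive-control groups in each assay. Killed by CO2 72 h later; testes weighed. Expressed as % reduction versus vehicle control; Dunnett's one-tailed t-test.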

[9] = system: Mus musculus; experiment: tested for its effect on testes weight 3 days after single oral dose (30 mg/kg); assay type: functional, Testis; procedure, shortened: as §2
[10] = system: Mus musculus; experiment: tested for its effect on spermatogenic index 3 days after single oral dose (10 mg/kg); assay type: functional
Procedure, shortened: (§3)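 Male CD-1 (ICR)BR outbred Swiss albino mice, 5/dose, single oral gavage dose (10 mL/kg) on day 0 in acetate buffer pH 5 or Tween-20-based vehicle; killed 72 h later. Testis cross-sections scored histologically on a 0–6 spermatogenic index (Sertoli only to >100 late spermatids/tubule). Reported as % reduction versus vehicle control; Dunnett's one-tailed t-test.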

[11] = system: Mus musculus; experiment: tested for its effect on spermatogenic index 3 days after single oral dose (30 mg/kg); assay type: functional; procedure, shortened: as §3
[12] = system: Mus musculus; experiment: Tested for its effect on spermatogenic index 3 days after single oral dose (10 mg/kg); assay type: functional
Procedure, shortened: (§4)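 Male CD-1 (ICR) mice, 7 weeks old on arrival, 5 per dose, single gavage of 10 mL/kg on day 0. Vehicle was 0.15 M acetate buffer pH 5, ethanol/Tween-20/water 3:7:90, or 1% Tween-20. Mice were killed with CO2 at 72 h and testes weighed and scored for spermatogenic index (0–6 scale). Results are % reduction versus the vehicle control. Dunnett's one-tailed t-test.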

[13] = system: Mus musculus; experiment: Tested for its effect on testes weight 3 days after single oral dose (3 mg/kg); assay type: functional, Testis; procedure, shortened: as §4
[14] = system: Mus musculus; experiment: Tested for its effect on spermatogenic index 3 days after single oral dose (3 mg/kg),; assay type: functional; procedure, shortened: as §4
[15] = system: Mus musculus; experiment: Tested for its effect on testes weight 3 days after single sub cutaneous dose (30 mg/kg); assay type: functional, Testis
Procedure, shortened: (§5)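 Single subcutaneous injection, 10 mL/kg, to male CD-1 mice (5 per dose) in ethanol/Tween-20/water (3:7:90, v/v/v) on day 0. Mice were killed at 72 h; testes were weighed and histology scored for spermatogenic index (0–6). Results are % reduction from the vehicle control, with a 30 mg/kg positive control group. Dunnett's one-tailed t-test.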

[16] = system: Mus musculus; experiment: Tested for its effect on spermatogenic index 3 days after single oral dose (3 mg/kg); assay type: functional; procedure, shortened: as §4
[17] = system: Mus musculus; experiment: Tested for its effect on mouse testes weight 3 days after single oral dose (90 mg/kg); assay type: functional, Testis; procedure, shortened: as §1
[18] = system: Mus musculus; experiment: Tested for its effect on spermatogenic index 3 days after single oral dose (90 mg/kg) in mice; assay type: functional; procedure, shortened: as §1
[19] = system: Mus musculus; experiment: Tested for its effect on spermatogenic index 3 days after single sub cutaneous dose (3 mg/kg); assay type: functional; procedure, shortened: as §5
[20] = system: Mus musculus; experiment: Tested for its effect on spermatogenic index 3 days after single sub cutaneous dose (10 mg/kg); assay type: functional; procedure, shortened: as §5
[21] = system: Mus musculus; experiment: Tested for its effect on testes weight 3 days after single sub cutaneous (10 mg/kg); assay type: functional, Testis; procedure, shortened: as §5
[22] = system: Mus musculus; experiment: Tested for its effect on testes weight 3 days after single sub cutaneous dose (3 mg/kg); assay type: functional, Testis; procedure, shortened: as §5

| SMILES | Reduction [1] [%] | Reduction [3] | Reduction [4] [%] | Reduction [6] [%] | Reduction [7] [%] | further results |
| --- | --- | --- | --- | --- | --- | --- |
| Cc1ccc([C@@H]2c3cc(C)ccc3[C@H]3CN(C(C)C)CC[C@@H]23)cc1.Cl | 23 | 28% | 7 | 15 |  | Reduction [2]: 10%; Reduction [5]: 45% |
| CCN1CC[C@H]2[C@H](c3ccc(C(=O)O)cc3)c3cc(C)ccc3[C@H]2C1.Cl (stereo in doubt; (l)-10k) | -7 |  |  |  |  | Reduction [5]: 0% |
| Cc1ccc([C@@H]2c3cc(C)ccc3[C@H]3CN(C)CC[C@@H]23)cc1.Cl | 8 |  |  |  | -3 | Reduction [8]: 7%; Reduction [9]: 18%; Reduction [10]: 26%; Reduction [11]: 38% |
| CCc1ccc2c(c1)[C@@H](c1ccc(C(=O)OC)cc1)[C@@H]1CCN(CC)C[C@H]21.Cl |  | 23% | 0 | 8 |  | Reduction [12]: -4%; Reduction [13]: -18%; Reduction [14]: 4% |
| CCN1CCC(C(O)c2ccc(C)cc2)C(c2ccc(C)cc2)C1.Cl (stereo in doubt; 16b) | 0 |  |  |  | 0 |  |
| CCN1CCC(C(O)(c2ccc(C)cc2)c2ccc(C)cc2)CC1.Cl | -21 |  |  |  | 0 |  |
| CCN1CCC(=C(c2ccc(C)cc2)c2cccc(C)c2)CC1.Cl | -5 |  |  |  | 0 |  |
| CCN1CC[C@H]2[C@H](c3ccc(C=O)cc3)c3cc(C)ccc3[C@H]2C1.Cl |  | 31% and 30% | 6 | 7 |  | Reduction [15]: -4%; Reduction [12]: 2%; Reduction [13]: 7%; Reduction [14]: 0% |
| CCN1CC[C@H]2[C@H](c3ccc(C(=O)O)cc3)c3cc(C)ccc3[C@H]2C1.Cl (stereo in doubt; (d)-10k) | 27 | 67% | 26 | 16 |  | Reduction [16]: 21%; Reduction [12]: 40%; Reduction [13]: -5%; Reduction [5]: 70% |
| CCN1CCC(C(c2ccc(C)cc2)c2cccc(C)c2)CC1.Cl (centres undefined) |  | -5% |  | 9 |  | Reduction [13]: 2%; Reduction [14]: 2% |
| CCN1CC[C@H]2[C@H](c3ccc(O)cc3)c3cc(C)ccc3[C@H]2C1.Cl | -1 |  |  |  | -5 |  |
| CCN1CC[C@@H]2[C@@H](c3ccc(C)cc3)c3cc(C)ccc3[C@H]2C1.Cl | -18 |  |  |  | 0 |  |
| CCN1CC[C@H]2[C@H](c3ccccc3)c3ccccc3[C@H]2C1.Cl | -2 |  |  |  | 2 |  |
| CCN1CC[C@H]2[C@H](c3ccc(CO)cc3)c3cc(C)ccc3[C@H]2C1.Cl | 4 | 57% | 13 | 23 | -5 | Reduction [15]: 6%; Reduction [12]: 20% |
| CCN1CC[C@H]2[C@@H](c3ccc(C)cc3)c3cc(C)ccc3[C@H]2C1.Cl |  |  |  |  |  | Reduction [17]: 2%; Reduction [18]: -9% |
| CCN1CC[C@H]2[C@H](c3ccccc3)c3cc(C)ccc3[C@H]2C1.Cl | -8 |  |  |  | -9 |  |
| CCN1CC[C@H]2[C@H](c3ccc(C)cc3)c3ccccc3[C@H]2C1.Cl | 20 | 20% | 5 | 3 |  | Reduction [2]: 0%; Reduction [5]: 35% |
| CCN1CC[C@H]2[C@H](c3ccccc3C)c3cc(C)ccc3[C@H]2C1.Cl | 3 |  |  |  | -9 |  |
| Cc1ccc([C@@H]2c3cc(C)ccc3[C@H]3CNCC[C@@H]23)cc1.Cl | -3 |  |  |  | -5 |  |
| CCN1CCC(C(O)c2ccc(C)cc2)C(c2ccc(C)cc2)C1.Cl (stereo in doubt; 16a) | -9 |  |  |  |  |  |
| CCN1CC[C@H]2[C@H](c3ccc(C#N)cc3)c3cc(C)ccc3[C@H]2C1.Cl | 13 |  |  |  | -4 |  |
| CCCN1CC[C@H]2[C@H](c3ccc(C)cc3)c3cc(C)ccc3[C@H]2C1.Cl | 11 |  |  |  | 0 |  |
| CCN1CC[C@H]2[C@H](c3ccc(C(=O)O)cc3)c3cc(C)ccc3[C@H]2C1.Cl (stereo in doubt; 10k) |  | 51% and 35% | 24 | 28 |  | Reduction [19]: 8%; Reduction [15]: 17%; Reduction [12]: 36%; Reduction [13]: 13%; Reduction [20]: 27%; Reduction [21]: -3%; Reduction [22]: 5%; Reduction [14]: 2% |
| CCCOC(=O)c1ccc([C@@H]2c3cc(C)ccc3[C@H]3CN(CC)CC[C@@H]23)cc1.Cl |  | 56% and 43% | 3 | 31 |  | Reduction [16]: 2%; Reduction [19]: -1%; Reduction [15]: 17%; Reduction [12]: 33%; Reduction [13]: 11%; Reduction [20]: 13%; Reduction [21]: 10%; Reduction [22]: 7% |
| CCN1CC[C@H]2[C@H](c3ccc(F)cc3)c3cc(C)ccc3[C@H]2C1.Cl | 5 |  |  |  | -5 |  |
| CCc1ccc2c(c1)[C@@H](c1ccc(C)cc1)[C@@H]1CCN(CC)C[C@H]21.Cl |  | 33% | 2 | 26 |  | Reduction [12]: 7%; Reduction [13]: 3%; Reduction [14]: -2% |
| CCN1CC[C@H]2[C@H](c3cccc(C)c3)c3cc(C)ccc3[C@H]2C1.Cl | -11 |  |  |  | -9 |  |
